From ChEMBL document CHEMBL4823320, “SAR of novel benzothiazoles targeting an allosteric pocket of DENV and ZIKV NS2B/NS3 proteases” (Bioorg Med Chem, 2021) come the findings set out here.

In one series the test system is Huh-7. Briefly: Cytotoxicity against human Huh-7 cells assessed as cell viability after 96 hrs by CellTiter-Glo Luminescent cell viability assay. It is filed as cell-based. The note with it: huh-7, 96 h. The method in brief:
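Huh7 cells seeded at 4×10^3 per well and treated one day later with 1.25–40 µM compound or DMSO for 96 h. ATP-based luminescent viability read-out, normalized to untreated cells.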
In general terms: In ATP-based viability assays light output follows the ATP content of the culture.

A further series has as its system Zika virus. Put plainly: Antiviral activity against ZIKV H/PF/2013 infected in human Huh7 cells assessed as decrease in viral RNA expression at 10 uM measured up to 96 hrs by renilla luciferase assay. It is filed as functional, organism-based. The note with it: Huh-7, time hrs <=96. Summed up:
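Huh7 cells electroporated with in vitro transcribed ZIKV H/PF/2013 subgenomic replicon RNA (Renilla luciferase, coelenterazine substrate). Compound at 10 µM or DMSO is added 4 h post-electroporation in medium with 15 mM HEPES and replenished at 48 h. Lysates are taken at 4, 24, 48, 72 and 96 h and normalized to the 4 h input value. Duplicate reads; mean ± SD, n = 3.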

A further series deals with Nonstructural protein 3 (Zika virus, UniProt A0A024AXB9). Briefly: Inhibition of ZIKV NS2B-NS3 protease expressed in Escherichia coli BL21(DE3) using Boc-Gly-Arg-Arg-AMC as substrate by FRET assay. Summed up:
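His-tagged ZIKV NS2B/NS3 protease in 50 mM Tris pH 9.0, 20% glycerol, 1 mM CHAPS with 100 µM Boc-Gly-Arg-Arg-AMC. Dilution series 0.01–100 µM, read every 30 s for 10 min at 25 °C. IC50 from a four-parameter fit of hydrolysis rate; mean ± SD of ≥3 independent measurements.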

Series [1] has as its target T1, Genome polyprotein (dengue virus type 2, UniProt P29990). Put plainly: Inhibition of DENV2 NS2B-NS3 protease expressed in Escherichia coli BL21(DE3) using Boc-Gly-Arg-Arg-AMC as substrate by FRET assay. Summed up:
(§1)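 Recombinant His-tagged NS2B/NS3 protease, expressed in E. coli BL21-Gold (DE3) (1 mM IPTG, 20 °C, 16 h) and purified by Ni affinity and size exclusion. Assayed in 50 mM Tris pH 9.0, 20% glycerol, 1 mM Chaps, with 100 μM Boc-Gly-Arg-Arg-AMC. Fluorescence read every 30 s for 10 min at 25 °C; inhibitor 0.01–100 μM. IC50 from a four-parameter fit of hydrolysis rate; ≥3 independent experiments.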

A further series addresses Trypsin (Homo sapiens) (UniProt P07477+P07478+P35030). Briefly: Inhibition of Trypsin (unknown origin) assessed as residual enzyme activity at 20 uM by FRET assay relative to control. It is filed as protein assay. Summed up:
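Trypsin in 50 mM Tris pH 8.0, 100 mM NaCl, 5 mM EDTA with 40 µM Z-Phe-Arg-AMC. Compound at 20 µM, read every 30 s for 10 min at 25 °C. Residual activity is relative to DMSO control; mean ± SD, ≥3 independent measurements.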

Series [2] deals with Prothrombin (Homo sapiens) (UniProt P00734). Put plainly: Inhibition of Thrombin (unknown origin) assessed as residual enzyme activity at 20 uM by FRET assay relative to control. Summed up: (§2)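 Compound at 20 µM, read every 30 s for 10 min at 25 °C. Residual activity is relative to DMSO control; mean ± SD, ≥3 independent measurements.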
Series [3] addresses Chymotrypsin (Homo sapiens) (UniProt Q99895+P17538+P40313+Q6GPI1). Put plainly: Inhibition of Chymotrypsin (unknown origin) assessed as residual enzyme activity at 20 uM by FRET assay relative to control. It is filed as protein assay. The method in brief:
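α-Chymotrypsin in 50 mM Tris pH 8.0, 100 mM NaCl with Succ-Leu-Tyr-AMC. Compound at 20 µM, read every 30 s for 10 min at 25 °C. Residual activity is relative to DMSO control; mean ± SD, ≥3 independent measurements.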

The target in series [4] is Urokinase-type plasminogen activator (Homo sapiens) (UniProt P00749). Put plainly: Inhibition of Urokinase plasminogen activator (unknown origin) assessed as residual enzyme activity at 20 uM by FRET assay relative to control. The method in brief: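 Urokinase plasminogen activator in 50 mM Tris pH 7.4, 50 mM NaCl, 0.5 mM EDTA with 240 µM Z-Gly-Gly-Arg-AMC. Compound at 20 µM, read every 30 s for 10 min at 25 °C. Residual activity is relative to DMSO control; mean ± SD, ≥3 independent measurements.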

The subject of series [5] is Severe acute respiratory syndrome coronavirus 2. Put plainly: Inhibition of SARS-CoV-2 Main protease assessed as residual enzyme activity at 20 uM by FRET assay relative to control. The method in brief: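 Compound at 20 μM; fluorescence read every 30 s for 10 min at 25 °C. Residual activity expressed relative to DMSO control; mean of ≥3 independent measurements.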

A short description of series [6]: Inhibition of Rhodesain (unknown origin) assessed as residual enzyme activity at 20 uM by FRET assay relative to control. Summed up: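 Compound at 20 µM, fluorescence read every 30 s for 10 min at 25 °C. Residual activity is relative to DMSO control; mean ± SD, ≥3 independent measurements.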
Series [7] has as its target T2, Sortase A (Staphylococcus aureus) (UniProt Q9S446).
T2 sequence (whole entry): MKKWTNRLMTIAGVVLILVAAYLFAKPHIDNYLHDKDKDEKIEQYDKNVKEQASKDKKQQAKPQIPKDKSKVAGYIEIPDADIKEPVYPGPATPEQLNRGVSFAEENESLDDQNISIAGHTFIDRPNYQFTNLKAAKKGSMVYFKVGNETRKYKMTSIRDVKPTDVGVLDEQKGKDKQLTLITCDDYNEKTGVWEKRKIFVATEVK
Briefly: Inhibition of staphylococcus aureus Sortase A protease assessed as residual enzyme activity at 20 uM by FRET assay relative to control. The method in brief:
as §2

The nature of series [8]: Chemical stability of compound in tris assay buffer at pH 9 measured after 15 mins by HPLC/MS analysis. Type of series: physicochemical. To be noted: pH 9, 0.25 h. The method in brief:
(§3)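 Compound incubated in protease assay buffer (Tris pH 9.0) under simulated assay conditions and analysed by HPLC/MS after 15 min, 90 min and 20 h. Stability is the compound peak integral in the 210 nm UV trace as a proportion of the total integral.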

Series [9] is described as follows: Chemical stability of compound in tris assay buffer at pH 9 measured after 90 mins by HPLC/MS analysis. It is filed as physicochemical. To be noted: pH 9, 1.5 h. The method in brief: as §3
Series [10] can be described thus: Chemical stability of compound in tris assay buffer at pH 9 measured after 20 hrs by HPLC/MS analysis. It is filed as physicochemical. To be noted: pH 9, 20 h. Summed up: as §3
Series [11] can be described thus: Chemical stability of compound in cell culture conditions at pH 7.4 HEPES buffer measured after 15 mins by HPLC/MS analysis. To be noted: read-out: Stabilty. It is filed as physicochemical. Summed up: (§4)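 Compound incubated under simulated cell-assay conditions (HEPES pH 7.4) and analysed by HPLC/MS after 15 min, 90 min and 20 h. Stability is the compound peak integral in the 210 nm UV trace as a fraction of the total integral.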

Series [12] is described as follows: Chemical stability of compound in cell culture conditions at pH 7.4 HEPES buffer measured after 90 mins by HPLC/MS analysis. It is filed as physicochemical. To be noted: read-out: Stabilty. Summed up: as §4
Series [13] is described as follows: Chemical stability of compound in cell culture conditions at pH 7.4 HEPES buffer measured after 20 hrs by HPLC/MS analysis. The note with it: read-out: Stabilty. It is filed as physicochemical. Summed up: as §4
The subject of another series is dengue virus type 2. Briefly: Antiviral activity against DENV2 New Guinea C infected in human Huh7 cells assessed as decrease in viral RNA expression at 10 uM measured up to 72 hrs by firefly luciferase assay. It is filed as functional, organism-based. To be noted: Huh-7, time hrs <=72. The method in brief: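 Huh7 cells electroporated with in vitro transcribed DENV2 NGC subgenomic replicon RNA (firefly luciferase), 4×10^6 cells per 10 µg RNA. Compound at 10 µM or DMSO is added 4 h post-electroporation in medium with 15 mM HEPES and replenished at 48 h. Lysates are taken at 4–96 h and replication is expressed relative to the 4 h input value. Duplicate luminometer reads; mean ± SD, n = 3.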

Series [14] in a line: Inhibition of DENV2 NS2B-NS3 protease T120A/N167Q mutant expressed in Escherichia coli BL21(DE3) using Boc-Gly-Arg-Arg-AMC as substrate by FRET assay. On the set-up: species or system dengue virus type 2. The method in brief:
as §1

The target of series [15] is T1, Genome polyprotein. Briefly: Binding affinity to DENV2 NS2B-NS3 protease by Dixon plot analysis. The method in brief: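 Fluorogenic DENV2 NS2B/NS3 assay run in 50 mM Tris pH 9.0, 20% glycerol, 1 mM Chaps, with IC50 determined at several Boc-Gly-Arg-Arg-AMC concentrations (50–200 μM). Kinetic fluorescence read at 25 °C for 10 min. Mode of inhibition assessed and apparent Ki derived by Dixon plot analysis.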

Activity calls are given as the source filed them. No cut-off for these calls is given here.

For `O=C(Nc1nc2cc(O)c(O)cc2s1)c1ccc(I)cc1`, the Activity result in the series with Huh-7 was “Non-Toxic”; at Trypsin (Homo sapiens) it was 94%; in series [2] it was 65%; in series [3] it was 79%; in series [4] it was 100%; in series [5] it was 89%. For the same compound, the results for the Activity in [6] and in series [7] were 77% and 74%, respectively. For the same compound, the outcome in the series with Zika virus and with dengue virus type 2 was Active. Further, the IC50 on Nonstructural protein 3 was 0.67 µM; against Genome polyprotein [1] it was 4.38 µM; in [14], 8.01 µM. Moreover, the Stabilty in series [8], in series [9] and in series [10] was 83% in each case. In addition, the remaining at 0.25 h in series [11] was 95%. Moreover, the remaining at 1.5 h in [12] came to 95%. Further, the remaining at 20 h in series [13] came to 95%. The same compound came in with a Ki at Genome polyprotein [15] of 7.67 µM.

The term IC50 denotes the point on the concentration scale where inhibition reaches its midpoint. The low end stands for greater potency in that assay, the high end for weaker potency in that assay. What is called Ki is the equilibrium dissociation constant of an inhibitor or competing ligand from its target. Higher therefore signals a looser hold on the target.
